B1: tRNA (parent)
chain: GUUCCGUUGGCGUAAUGGUAACGCGUCUCCCUCCUAAGGAGAAGACUGCGGGUUCGAGUCCCGUACGGAACG

Fewer inactive variants are shown than the library holds.

The variants in the series derive from B1. The series is described as follows: yeast fitness relative to wild type (ratio to wild type); higher = fitter; tRNA-Arg(CCU), competitive growth, 37 C, YPD. The essentials:
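The tRNA-Arg(CCU) gene variants were made by chemical synthesis with a 3% per-site mutation rate at 69 sites and inserted at the native genomic locus of Saccharomyces cerevisiae. After pooling, the strains were competed in YPD at 37°C for 24 hours in six parallel replicates. Gene amplicons from the start population and each end population were read by 100-nucleotide paired-end sequencing, and Darwinian fitness relative to wild type was taken from genotype frequency changes. Genotypes needed ≥ 100 starting reads, and estimates < 0.5 were set to 0.5.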
Take G9C A14G U16G G23A C33A G44A C66U: the yeast fitness is not above 0.5.

In the case of G10A C11G G41C A45U, the yeast fitness is not above 0.5.

G9C G17C G39C A70U: the yeast fitness was not above 0.5.

Consider G9C G38C, for which the yeast fitness was 0.546.

For the variant G9C A20G A42U G44C G50C, the yeast fitness was not above 0.5.

For G9C C34U A43U C55A A57C, the yeast fitness is not above 0.5.

For the variant G9C G10C U47A, the yeast fitness is not above 0.5.

Regarding G9C U16C G51C, the yeast fitness is not above 0.5.

As to G9C U13G U28C G41C A43C A45U C49G U53G A69C, the yeast fitness stood at 0.611.

With G10A A20G U26C G39A, the yeast fitness was not above 0.5.

For the variant G10A A45U U53G, the yeast fitness is not above 0.5.

On to G9U C27U C29A A69U, for which the yeast fitness is not above 0.5.

G9C G41C: the yeast fitness was 0.575.

As to G9C U32A C55U A57U, the yeast fitness was not above 0.5.

As for G9C C49U A65U, the yeast fitness stood at 0.52.

Regarding G9C C24U C30G G52A C61U, the yeast fitness is not above 0.5.

Consider G9C C30G C46U, for which the yeast fitness was found to be 0.564.

Take G9C C27U G52C: the yeast fitness is not above 0.5.

G10A A20C C29G: the yeast fitness turned out to be 0.597.

In the case of G9C A14C A15U G23A C34A, the yeast fitness is not above 0.5.

As for G9C U16G U32C A37C, the yeast fitness was not above 0.5.

Take G9C A21G C66U A69U: the yeast fitness is not above 0.5.

Regarding G9A U28G A40C A42G, the yeast fitness is 0.76.

For the variant G9C A20C G67C, the yeast fitness is 0.537.

Regarding G10A A14U A20G U26G C31G C34G A42U A43C G50C, the yeast fitness is not above 0.5.

On to G9C U19G, for which the yeast fitness came to 0.502.

As for G10A A45C G50C G51C C55U G68A A70C, the yeast fitness is not above 0.5.

In the case of G9C C30G G38C G58C C66A, the yeast fitness stood at 0.535.

With G9C A14C G44C U47C A57C, the yeast fitness was not above 0.5.

In the case of G9C C61G G63C, the yeast fitness was not above 0.5.

Regarding G9C A42G, the yeast fitness came out at 0.673.

Consider G9C A42U, for which the yeast fitness amounted to 0.624.

Consider G9C G23A A43U A57U, for which the yeast fitness stood at 0.561.

Take G9C G12C A14G A20C: the yeast fitness is not above 0.5.

With G9C U13A G41A C62U, the yeast fitness is not above 0.5.

For G9C A37G C62U, the yeast fitness was not above 0.5.

In the case of G10A C11G U28A C33U G38A C49U, the yeast fitness was not above 0.5.

As to G9C G10C A36C G39C G48A, the yeast fitness amounted to 0.512.

As for G9C C30G A36U C46A, the yeast fitness is 0.532.

As for G9C A20C C66A, the yeast fitness was 0.601.

On to G9C C55A C61U, for which the yeast fitness is not above 0.5.

Regarding G10A A21C C24A A65C A69C, the yeast fitness is not above 0.5.

As to G9C A36C C49G A65G, the yeast fitness was 0.681.

For the variant G9A U28C A37U U47A C61U, the yeast fitness worked out at 0.871.

In the case of G10A A43U, the yeast fitness is 0.781.

Regarding G10A A70G, the yeast fitness stood at 0.743.

Consider G9C A14C U16C C27U C29A C33G C66A, for which the yeast fitness was 0.577.

On to G10A A37U A45G C46G C55A, for which the yeast fitness was not above 0.5.

As to G9C C11U C31A A40C A43U A65G C66G, the yeast fitness was not above 0.5.

With G10A A20C C24U A57G C61U, the yeast fitness is not above 0.5.

As for G10A C11G C60A G67U, the yeast fitness came out at 0.512.

Turning to G10A A57G C62G C66U, the yeast fitness was not above 0.5.

As to G9U G50A, the yeast fitness came to 0.663.

For the variant G10A A15G C55U, the yeast fitness came to 0.591.

In the case of G9C G23C, the yeast fitness is 0.573.

In the case of G10A A14G C34G, the yeast fitness was not above 0.5.

Consider G9C G23C C29U A36C C49G, for which the yeast fitness is not above 0.5.

G9C A42U C62G: the yeast fitness is not above 0.5.

Regarding G9C C49A, the yeast fitness worked out at 0.596.

Consider G9C U16G C66G, for which the yeast fitness was not above 0.5.

With G9C C31G U54A G67C A69U, the yeast fitness is not above 0.5.

For G9C U35C C46U, the yeast fitness worked out at 0.601.

Regarding G9A U47C, the yeast fitness came out at 0.909.

Turning to G9A U47G, the yeast fitness was found to be 0.626.

Consider G9C C27U C33G, for which the yeast fitness was not above 0.5.

For the variant G9C C11U A36C, the yeast fitness is not above 0.5.

With G9C C30A U35C, the yeast fitness was not above 0.5.

In the case of G10A A20U U35C G48C C60A A69C, the yeast fitness was not above 0.5.

For G10A A42C A43C, the yeast fitness came to 0.612.

Consider G9C C46G C61G A65C, for which the yeast fitness was not above 0.5.

As for G9C G12A A21C U26A G39C, the yeast fitness is 0.632.

As for G10A C11A A14G A15G, the yeast fitness was not above 0.5.

Take G9C A14U C24G U35G G50C: the yeast fitness was not above 0.5.

G9C G12A C22U C24U G58A: the yeast fitness was not above 0.5.

Turning to G9C C31G A69G, the yeast fitness is not above 0.5.

For the variant G9C C34G U47C C49U, the yeast fitness is not above 0.5.

Consider G9C U16G C29A, for which the yeast fitness is not above 0.5.

In the case of G10A A45G U59C, the yeast fitness came to 0.616.

For G9C A15U U16C A36U A69C, the yeast fitness is not above 0.5.

Turning to G10A A65G, the yeast fitness is 0.627.

Regarding G10A A37U C61G C66G, the yeast fitness is 0.623.

Turning to G9C C29U A36U A65G G67A, the yeast fitness is not above 0.5.

For G9C C29G C34G, the yeast fitness is not above 0.5.

With G9C C46U A65U A69U, the yeast fitness is not above 0.5.

On to G10A A21U U53A C66U, for which the yeast fitness is not above 0.5.

Turning to G9C C29U C30A C46G, the yeast fitness was not above 0.5.

Regarding G10A A42G A70C, the yeast fitness is not above 0.5.

On to G10A A57C, for which the yeast fitness amounted to 0.525.

For G9C C29A U32G C66U, the yeast fitness was not above 0.5.

Regarding G9C A37G G68A, the yeast fitness was not above 0.5.

With G10A C11A U16G G38A A42U, the yeast fitness was not above 0.5.

In the case of G10A A43C A65G, the yeast fitness is 0.589.

As for G10A C11A A15C C24A C34A C46G, the yeast fitness was determined as 0.559.

Consider G9C C49U A57G, for which the yeast fitness was 0.615.

For G9C U13C A69C, the yeast fitness was 0.564.

Turning to G9C A21G C60A, the yeast fitness is not above 0.5.

As for G9A U32G, the yeast fitness is 0.616.

With G9C A21G G44C U47C, the yeast fitness was not above 0.5.

Turning to G9C A43G G68A, the yeast fitness is not above 0.5.

G9C U26G C55A: the yeast fitness is not above 0.5.

In the case of G9C C27A U28G, the yeast fitness was not above 0.5.

As to G10A A21C C24A A65C, the yeast fitness was 0.521.

In the case of G10A A57C U59C, the yeast fitness was not above 0.5.

As for G9C A15U U28G A42U, the yeast fitness was not above 0.5.

For G9C A57C, the yeast fitness stood at 0.56.

As to G9C C30U U53C, the yeast fitness is not above 0.5.

As for G9C A57G U59A, the yeast fitness was not above 0.5.

For the variant G10A, the yeast fitness turned out to be 0.705.

G10A C11A: the yeast fitness was determined as 0.636.

Turning to G9C C22G C62A, the yeast fitness was not above 0.5.

With G9C A40U C66U, the yeast fitness was determined as 0.622.

With G9C C27A C30U C33G, the yeast fitness is not above 0.5.

Take G9C C55U: the yeast fitness came out at 0.635.

Turning to G9C C55A, the yeast fitness worked out at 0.631.

Turning to G9C C31G A40C, the yeast fitness is 0.597.

Turning to G9C G67C, the yeast fitness was found to be 0.746.

Turning to G9C C24U U26G, the yeast fitness was found to be 0.51.

In the case of G9C A36U C60G G63C, the yeast fitness was not above 0.5.

With G9C U13C C31G A57G, the yeast fitness is not above 0.5.

Take G9C U19C G48A C49U: the yeast fitness was found to be 0.634.

For the variant G10A A21G C29A, the yeast fitness amounted to 0.519.

Consider G9C U28A C46U C60A A70C, for which the yeast fitness was not above 0.5.

For G9C A20G, the yeast fitness was 0.668.

With G9C A20U, the yeast fitness is 0.667.

Regarding G9C G12A C29A G38A, the yeast fitness was not above 0.5.

Regarding G10A A37U G67C, the yeast fitness is 0.587.

In the case of G10A A20C G38A G41A, the yeast fitness is not above 0.5.

Consider G9C A21G A69U, for which the yeast fitness worked out at 0.512.

G9C G25A: the yeast fitness came out at 0.721.

As for G9A U32C C33G A37G G52A C55U A65U, the yeast fitness was determined as 0.583.

G9C C11A U47G U59A: the yeast fitness was not above 0.5.

Take G9C G23A A36C: the yeast fitness was determined as 0.777.

As to G9C C11G G12C U28C C61U, the yeast fitness was 0.747.

G9C C55A A69C: the yeast fitness was not above 0.5.

Regarding G9C G17A C66U, the yeast fitness is not above 0.5.

In the case of G9C C11A C33A C34A A37C A43G, the yeast fitness is not above 0.5.

Regarding G9C C61U C66G, the yeast fitness is not above 0.5.

As for G10A A21U C31A G39C C62G G68A, the yeast fitness is not above 0.5.

Regarding G9C C30U A37G C55G, the yeast fitness is not above 0.5.

As to G9C G38A A65G, the yeast fitness was determined as 0.519.

Consider G9C G18C C49G G63A A65U, for which the yeast fitness is not above 0.5.

Consider G9C G44C C61U, for which the yeast fitness is 0.584.

As for G9C A15C C34G, the yeast fitness is not above 0.5.

As to G9C U28C A42U U59G, the yeast fitness was not above 0.5.

For the variant G10A C11A G39C G44C G52C U53C C66G, the yeast fitness is not above 0.5.

Take G9C C30U G48C: the yeast fitness is not above 0.5.

On to G9C A43U, for which the yeast fitness was found to be 0.694.

G9C C27U U53A: the yeast fitness was 0.548.

On to G9C U26A A40C C55U C66A A69U, for which the yeast fitness was not above 0.5.

Regarding G9C G23A G50A, the yeast fitness is not above 0.5.

On to G10A A14U A20G U26G C31G C34G A42U A43C G50C A70C, for which the yeast fitness is not above 0.5.

Regarding G9C G52U, the yeast fitness was 0.502.

As to G9C A45G, the yeast fitness is 0.78.

Turning to G9C C27G C29G A36C, the yeast fitness was not above 0.5.

For the variant G9C C33U A40G U54G C62G, the yeast fitness is not above 0.5.

For G10A A21C C24A, the yeast fitness is not above 0.5.

As for G9C C24U U26G C62U, the yeast fitness was not above 0.5.

With G9C C22G C61A G63A, the yeast fitness was not above 0.5.

Consider G9U U16A A36C A37G G56C, for which the yeast fitness is not above 0.5.

With G10A A21G C30U G50C, the yeast fitness was 0.752.

Consider G9C C30U A45G, for which the yeast fitness is not above 0.5.

Regarding G9C U28C C30G C49G, the yeast fitness is not above 0.5.

On to G10A A36G G48C, for which the yeast fitness was 0.691.

Turning to G10A A40G, the yeast fitness was 0.79.

In the case of G10A A40U, the yeast fitness worked out at 0.683.

With G9C U28A A40C U47C G52A, the yeast fitness is not above 0.5.

On to G10A C11A U16G A69G, for which the yeast fitness came to 0.538.

The values above are taken from the RNAGym collection of RNA variant scans (doi:10.1126/science.aae0568).
